Experimental findings from the EternaBench riboswitch data are described below.

The test system of the data set is MS2 coat protein. In words: apparent Kd, MS2 coat protein; higher = weaker binding; RNA-MaP array. The gist of the method:
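Designed RNAs were transcribed on an Illumina sequencing chip from sequenced DNA templates. They were incubated at room temperature with fluorescently labeled MS2 coat protein at 1.5 nM to 3 μM, for 0.8–1.5 h at the lowest to 10–20 min at the highest concentrations, in Tris-HCl pH 7.5 buffer with KCl, MgCl2, BSA, DTT, tRNA and Tween20, with or without input ligand. Apparent Kd is the median of per-cluster binding-curve fits. Designs measured on fewer than 10 clusters were excluded.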

Where [1] appears, read: designed as: ON switch for flavin mononucleotide, no ligand.
Where [2] appears, read: ligand present: flavin mononucleotide, designed as: ON switch for flavin mononucleotide.
Where [3] appears, read: designed as: OFF switch for flavin mononucleotide, no ligand.
The mark [4] stands for this setting: ligand present: flavin mononucleotide, designed as: OFF switch for flavin mononucleotide.
[5] abbreviates: designed as: OFF switch for theophylline, no ligand.
The mark [6] stands for this setting: ligand present: theophylline, designed as: OFF switch for theophylline.
Setting [7] is: designed as: ON switch for theophylline, no ligand.
Where [8] appears, read: ligand present: theophylline, designed as: ON switch for theophylline.

As for “ACAGUACAUGAGGAUCACCCAUGUAGAAGAUGCUCAGGAUAUUGUGAGUCAGGUUAUGUACAAGAAGGGAGGCACG”, the “apparent Kd” value is, setting by setting: under setting [1], 25.4 nM; under setting [2], 14.1 nM. For the sequence “CAUGCUUGCGAGGAUAUAAGGUUCUCCCUGUUCUUAGAAGGCGCAACAUGAGGAUCACCCAUGUUCCUACCGAA”, the “apparent Kd” value is, setting by setting: under setting [3], 43 nM; under setting [4], 283 nM. Take “GUAGUGCUAAGAGGAUAUACGUUCUGCACAUGAGGAUCACCCAUGUACAAGGAGCCCAACCGGCGGUAGAAGGCUUUGACAGGA”: the “apparent Kd” value is 17.4 nM under setting [1] and 11.3 nM under setting [2]. In the case of “GAUUGCAUCGAUUCUCCACUCGCACCUGAUACCAGCGAUAGAAUUCGCCCUUGGCAGCAGUACACAUGAGGAUCACCCAUGUUAU”, the “apparent Kd” value was found to be 30.7 nM under setting [5] and 75 nM under setting [6]. As for “GACGAGAGACAGAAGGCUCGACUGUGGCUACGAGAUCUGAAAACAUGAGGAUCACCCAUGUUUCGAGAGGAUAUGUCGAAUUAU”, the “apparent Kd” value under setting [3] worked out at 129 nM and the “apparent Kd” value under setting [4] was 397 nM. On to “AUUCAUUGAAACAUGAGGAUCACCCAUGUACACUGGCACUUACAGGAUAUUGAAUAUGGAAGUCGCAAGAAGGGUAACGUGAUC”, for which the “apparent Kd” value by setting is: under setting [1], 112 nM; under setting [2], 57 nM. Regarding “UAUUGUAUAGGAUAUACAUGAGGAUCACCCAUGUUCGAUGUUUGGAGCCUGCUUCAUAGUAGAAGGAUACGCCC”, the “apparent Kd” value runs as follows: under setting [3], 16.3 nM; under setting [4], 16.7 nM. With “CCGACUCGCGUAGAGGAUAUGUAAUAAAAUACAUGAGGAUCACCCAUGUGAGACCGGGUGUCUCCACAGAAGGCUAUCGUGUCGUA”, the “apparent Kd” value under setting [1] is 133 nM.

On to “GAGGAGUAGUAGUCCGACACAUGAGGAUCACCCAUGUUAUGGAGAAGGCCGGAUCUGAGUAGAGCGGAGGAUAUCCUGAAUUAA”, for which the “apparent Kd” value by setting is: under setting [1], 26.7 nM; under setting [2], 19.8 nM. As to “CGCGUCCCGGACGAUACCAGAUAUGAGCGACACAUGAGGAUCACCCAUGUCAAUCAUGAGAUCCCUUGGCAGCGUUUGCACAACU”, the “apparent Kd” value came out at 162 nM under setting [7] and 209 nM under setting [8]. Turning to “GUCAAAUGUCAGAAGGUAGUGAUGUACUAAGGCUAAGGAUAUGAAGAAAAGAAAAUUACCGUUGACAUGAGGAUCACCCAUGUC”, the “apparent Kd” value was 13.8 nM under setting [1] and 9.86 nM under setting [2].

In the case of “UCUAUACAUGAGGAUCACCCAUGUCAGGAUAUAAGCACCGGGCGAUUGUCACGCGGCCUUAGAAGGGACAGGAA”, the “apparent Kd” value runs as follows: under setting [3], 17.4 nM; under setting [4], 28.8 nM. Consider “ACAUGAGGAUCACCCAUGUCGAAGCACGCGCCACCUUCAAGCAGAAGGAAGUGACAAGUACUAGCUUAGGAUAUGCUCAAAGGU”, for which the “apparent Kd” value under setting [1] amounted to 12.3 nM and the “apparent Kd” value under setting [2] was 7 nM.

As for “AUUAGACAAGGAUAUACAAGUCGUAUCGGCGCUGGGUGUAUACAUGAGGAUCACCCAUGUAGAAGGUGUGCUAU”, the “apparent Kd” value is, setting by setting: under setting [3], 101 nM; under setting [4], 190 nM. As to “GGCUAACAUGAGGAUCACCCAUGUAUUGAUACCAGUAUUUGAAAAUACCCUUGGCAGCAAAUGAAGAGCGUAGCAGGGUCGAUUA”, the “apparent Kd” value is, setting by setting: under setting [7], 11.3 nM; under setting [8], 16.8 nM. With “ACUCUAGAAUAGAAGGCCUGAGGAAGUAGUAAAGGAGGAUAUAUCAUACGAAAUUCACAUGAGGAUCACCCAUGUUGCGCAGAC”, the “apparent Kd” value by setting is: under setting [1], 21.2 nM; under setting [2], 12.4 nM.

With “UCACGUCGCCGAGGAUAUGAUUACCGCUCUCCAUCAGAAGGCGGCGCGUGGUCCACAACAUGAGGAUCACCCAUGUCGAUUGAG”, the “apparent Kd” value under setting [1] is 64.9 nM and the “apparent Kd” value under setting [2] was found to be 10.7 nM.

On to “GAAAGAUGAGGAUAUACAUGAGGAUCACCCAUGUGAUUAAAUUGAACACCGAAUUACUGUAGAAGGCAUAAACC”, for which the “apparent Kd” value came out at 19.9 nM under setting [3] and 16.8 nM under setting [4].

Take “CCAUGCGAUAUAGUGAUACAUGAGGAUCACCCAUGUAAAGUGAGAAGGCCAAAUUAAUACUAAGUGGAGGAUAUCAUCGUGAGC”: the “apparent Kd” value is, setting by setting: under setting [1], 53 nM; under setting [2], 20.7 nM. For “AUAUCAGGGUAGAAGGCAGCAUCAACAUGAGGAUCACCCAUGUAUAGGCACGUAGCCGCACGUGCUGAGGAUAUACGUUAUAAU”, the “apparent Kd” value worked out at 16.4 nM under setting [1] and 6.41 nM under setting [2]. As for “UUCAUGUUAGGAUAUAGUGUAAGAGCGGGCGGGACUCUAUUCUAGAAGGAACAUGAGGAUCACCCAUGUUAAGG”, the “apparent Kd” value came out at 213 nM under setting [3] and 124 nM under setting [4].

With “UGUUUUAAAGAGGAUAUGACAACGGUUCCACCGUCAGAAGGCUUUACAUGAGGAUCACCCAUGUACUGGAGUGA”, the “apparent Kd” value reads like this: under setting [3], 17.3 nM; under setting [4], 81.9 nM. Turning to “CGAGUCUAGGAGAAGGCAUACAUGAGGAUCACCCAUGUCAAAGGGCACGUAACGAUAAUCCACCAUGAGGAUAUCCUGUUUAGA”, the “apparent Kd” value was 26.3 nM under setting [3] and 21.7 nM under setting [4].

For the sequence “CAUUGGGUCAGUUCGACAUGAGGAUCACCCAUGUAGUUAACGAGAAGGAGUACCAGCCUAAGUGACUAGGAUAUCGAUAAGUGG”, the “apparent Kd” value reads like this: under setting [3], 37.3 nM; under setting [4], 38.7 nM. In the same order, the values of “UGUACAUGAGGAUCACCCAUGUUUGUAUCUUUAUCCGCGCGCAGAAGGUAGCCCAUGGAGACAGCUAAGGAUAUGCGUCACAUA” are 21.5 nM and 8.83 nM. Taken in the same sequence, the figures for “GGAUGGGUGGAAGGAUAUGAGCCCAGGACAUGAGGAUCACCCAUGUGUAGUUCAGUCUCUAAUUCUCAGAAGGUCCAGAUUCUA” were 18.1 nM and 21.5 nM. In the case of “CCGCAUAUGUGCCCAAUAUAACAUGAGGAUCACCCAUGUGGUAGAAGGAAUGCUCACGGCUCUCAUUAGGAUAUACCAGACUAU”, the “apparent Kd” value by setting is: under setting [1], 18.2 nM; under setting [2], 17.5 nM.

Turning to “GUGGGACAUGAGGAUCACCCAUGUGACGAUACCAGUCAAUUGAUGGACCCUUGGCAGCGUUGGUAUUGCGGGUAGGCGAGAUAAG”, the “apparent Kd” value under setting [7] was 43.2 nM and the “apparent Kd” value under setting [8] was found to be 45.4 nM. With “GUAGCUGAGUGUGAUACCAGAAACGACGUCCUUUAUCAUAACAUGAGGAUCACCCAUGUCUUCCCUUGGCAGCACUUUUCGGUCU”, the “apparent Kd” value is, setting by setting: under setting [5], 36.9 nM; under setting [6], 64.8 nM. “UGAGUAAGCGAGGAUAUUGGGCGCGUACGUGGUCAAGAAGGCGCAACAUGAGGAUCACCCAUGUGCUUCUCUUG”: the “apparent Kd” value is, setting by setting: under setting [3], 15.7 nM; under setting [4], 29.2 nM. Consider “GGUCAACGAUUUUACAUGAGGAUCACCCAUGUUACGGUCGCCGAGGAUAUGUCAGGAUUAUCACAACAGAAGGCGGAAGACACC”, for which the “apparent Kd” value by setting is: under setting [1], 16.5 nM; under setting [2], 9.4 nM. Consider “GUUGAGGGCGUGCACAUGAGGAUCACCCAUGUUCUACCUAUCGAGGAUAUAUCUGUAGGAUCAGAAUAGAAGGCGAGCAAGGUC”, for which the “apparent Kd” value stood at 21.4 nM under setting [3] and 14.8 nM under setting [4]. In the same order, the values of “GGGCGACUGCAAGGAUAUCUCGAAGUGAGUGGCAGAGAAGGUGCACGUACAUGAGGAUCACCCAUGUGAACUUAUUGGUCAAGG” are 25.2 nM and 21.9 nM. Taken in the same sequence, the figures for “AAGCCACAUGAGGAUCACCCAUGUGAGGAUAUUCAUCUAGAUCAACAAGACACGGAUAGAAGAAGGCACGGUGG” were 14 nM and 29.5 nM. For “CAAGCACCAACCGAUACCAGCUUAGUAGUAUGCUCAUUAAACAUGAGGAUCACCCAUGUGAGCCCUUGGCAGCGGAUUUCCCUGC”, the “apparent Kd” value under setting [5] turned out to be 13.3 nM and the “apparent Kd” value under setting [6] is 20.7 nM. Turning to “UGACUAAAGGAGAAGGGCCACUCCAUUACUUCGGCAGGAUAUCCAUAAACAUGAGGAUCACCCAUGUACAUACAUUGGACGGCG”, the “apparent Kd” value by setting is: under setting [1], 8.62 nM; under setting [2], 7.73 nM.

Turning to “UACAAAGAAUAGGAUAUCGAGAGGUAAUUUGGGCGAGAAGGAUUCACAUGAGGAUCACCCAUGUAGGCGGAUCU”, the “apparent Kd” value under setting [3] was found to be 30.7 nM and the “apparent Kd” value under setting [4] came out at 40.9 nM. For the sequence “GUGAAGUUAGUGAGCGUUAGUCAAGCCAAACGAGGACCGGUACGGCCGCCACUCGCGCAUCGACAUGAGGAUCACCCAUGUGCCG”, the “apparent Kd” value by setting is: (designed as: OFF switch for tryptophan, no ligand) 14.6 nM; (ligand present: tryptophan, designed as: OFF switch for tryptophan) 17.7 nM.

As to “AGGUCCGGAGAGAAGGCCGACUUUGUAAUACACGGAGGAUAUCUACCACAUGAGGAUCACCCAUGUCCACACCGCAAGUUGUAA”, the “apparent Kd” value under setting [1] is 15 nM and the “apparent Kd” value under setting [2] was found to be 10.8 nM. Consider “CUGAGCAAAGGAUAUACUAAUUGUGAGUGACCCAGUUAACGACAUGAGGAUCACCCAUGUAGAAGGUUGGAACA”, for which the “apparent Kd” value by setting is: under setting [3], 26.4 nM; under setting [4], 24.6 nM. Consider “CCAUGACAUGAGGAUCACCCAUGUGGGUGCAGACAAGGAUAUAGUAAGAAUAGGAUAGAUCUAGAAGGUGUCAUUA”, for which the “apparent Kd” value by setting is: under setting [1], 528 nM; under setting [2], 282 nM. Taken in the same sequence, the figures for “GCCAUAAUCUGAGGAUAUAGAGAGAUAAGGAAGCACAUGAGGAUCACCCAUGUCCGUGGUAUAGGCAAGAAGGCAGCUGGAAUC” were 15.3 nM and 15.7 nM.

As to “CGUCUACAUGAGGAUCACCCAUGUCAGGAUAUACACCAACAACCUUCGCGAGAUAGGUGUAGAAGGGACGGGUA”, the “apparent Kd” value is, setting by setting: under setting [3], 8.76 nM; under setting [4], 13.5 nM. Taken in the same sequence, the figures for “AAAUUAAUCAGAGGAUAUAGACAUGAGGAUCACCCAUGUACCAAAAUCGCGAAGAAGGAUCCGUGCUAGAAGGCAGAAUACAUA” were 10.3 nM and 8.65 nM. As for “CAUGGGCUAAGACAUUAUUCGUAUUUUGAUACCAGAAAAUUGGCGUUCCCUUGGCAGCAAUAUACAUGAGGAUCACCCAUGUCCC”, the “apparent Kd” value is 80.6 nM under setting [5] and 93.8 nM under setting [6].

For “CACGAUACUACAGGAUAUGCCGGUUACCAAUCUGCAGAAGGGUAGAUUAGUCUAACAUGAGGAUCACCCAUGUACCUCUCAUGU”, the “apparent Kd” value under setting [3] was 208 nM and the “apparent Kd” value under setting [4] amounted to 248 nM. In the case of “AGACUUAGACAAGGAUAUGGUGAGGCCACCUUACAUGAGGAUCACCCAUGUCUAGAGAUCCUGUGCCAGAAGGUGUAGUUGGAC”, the “apparent Kd” value runs as follows: under setting [1], 312 nM; under setting [2], 75.7 nM. On to “UAACCACCGCAGGAUAUGCUAUGUUCAGUGUCUGCAGAAGGGCGUACAUGAGGAUCACCCAUGUAGUGACCUCA”, for which the “apparent Kd” value came out at 95.2 nM under setting [3] and 110 nM under setting [4].
